According to ChEMBL document CHEMBL1132256, “Structure-activity relationships for substituted bis(acridine-4-carboxamides): a new class of anticancer agents” (J Med Chem, 1999):

These compounds were tested on CAKI-1 (assay: inhibitory activity against renal tumor […] cell line.). Conditions: Homo sapiens.
Assay type: functional
How it was run: (§1)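 Tested in the NCI human cell line panel. GI50 = drug concentration (nM) giving growth inhibition to 50% of controls; values below 10 nM were taken as 10 nM in calculations.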

SMILES	GI50 [nM]
CN(CCCNC(=O)c1cccc2cc3cccc(Br)c3nc12)CCCNC(=O)c1cccc2cc3cccc(Br)c3nc12	< 10
Cc1ccc2cc3cccc(C(=O)NCCCN(C)CCCNC(=O)c4cccc5cc6ccc(C)cc6nc45)c3nc2c1	669
CN(CCCNC(=O)c1c(Cl)ccc2cc3ccccc3nc12)CCCNC(=O)c1c(Cl)ccc2cc3ccccc3nc12	4580
CCc1cccc2cc3cccc(C(=O)NCCCN(C)CCCNC(=O)c4cccc5cc6cccc(CC)c6nc45)c3nc12	104

The compounds below were run on SK-OV-3 (assay: inhibitory activity against ovarian carcinoma SKOV3 cell line.). Conditions: Homo sapiens.
Assay type: functional
How it was run: as §1

SMILES	GI50 [nM]
CN(CCCNC(=O)c1cccc2cc3cccc(Br)c3nc12)CCCNC(=O)c1cccc2cc3cccc(Br)c3nc12	166
Cc1ccc2cc3cccc(C(=O)NCCCN(C)CCCNC(=O)c4cccc5cc6ccc(C)cc6nc45)c3nc2c1	3040
CN(CCCNC(=O)c1c(Cl)ccc2cc3ccccc3nc12)CCCNC(=O)c1c(Cl)ccc2cc3ccccc3nc12	8380
CCc1cccc2cc3cccc(C(=O)NCCCN(C)CCCNC(=O)c4cccc5cc6cccc(CC)c6nc45)c3nc12	10000

These compounds were tested on Jurkat (assay: Ratio of inhibitory activity against doxorubicin resistant jurkat cells to inhibitory activity against wild type human jurkat cells). Conditions: not given.
Assay type: functional
How it was run: (§2)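 Wild-type Jurkat (JLC) and its amsacrine-resistant (JLA) or doxorubicin-resistant (JLD) sublines each seeded at 3.75 × 10^3 cells/well, 4 days with drug, sulforhodamine read-out. IC50 (nM) for 50% of control cell number; ratio = resistant-line IC50 divided by JLC IC50. Duplicate assays, CV ca. 25%.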

SMILES	Ratio
CN(CCCNC(=O)c1cccc2cc3cccc(Br)c3nc12)CCCNC(=O)c1cccc2cc3cccc(Br)c3nc12	0.9
Cc1ccc2cc3cccc(C(=O)NCCCN(C)CCCNC(=O)c4cccc5cc6ccc(C)cc6nc45)c3nc2c1	0.9
CN(CCCNC(=O)c1c(Cl)ccc2cc3ccccc3nc12)CCCNC(=O)c1c(Cl)ccc2cc3ccccc3nc12	1.2
CCc1cccc2cc3cccc(C(=O)NCCCN(C)CCCNC(=O)c4cccc5cc6cccc(CC)c6nc45)c3nc12	0.9

Each compound was assayed on MCF7 (assay: inhibitory activity against multi drug resistant MCF cell line.). Conditions: Homo sapiens, in the assay text read “MCF7 cell line” for “multi drug resistant MCF cell line”.
Assay type: functional
How it was run: as §1

SMILES	GI50 [nM]
CN(CCCNC(=O)c1cccc2cc3cccc(Br)c3nc12)CCCNC(=O)c1cccc2cc3cccc(Br)c3nc12	13
Cc1ccc2cc3cccc(C(=O)NCCCN(C)CCCNC(=O)c4cccc5cc6ccc(C)cc6nc45)c3nc2c1	530
CN(CCCNC(=O)c1c(Cl)ccc2cc3ccccc3nc12)CCCNC(=O)c1c(Cl)ccc2cc3ccccc3nc12	488
CCc1cccc2cc3cccc(C(=O)NCCCN(C)CCCNC(=O)c4cccc5cc6cccc(CC)c6nc45)c3nc12	265

The compounds below were run on Lewis lung carcinoma cell line (assay: Inhibitory activity of tested against Murine Lewis lung carcinoma). Conditions: Mus musculus.
Assay type: functional, cell-based
How it was run: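 Lewis lung carcinoma (LLTC) cells at 10^3 cells/well, 4-day continuous drug exposure, growth read by sulforhodamine assay. IC50 (nM) = concentration giving 50% of control cell number. Duplicate independent assays, CV ca. 25%.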

SMILES	IC50 [nM]
CN(CCCNC(=O)c1cccc2cc3cccc(Br)c3nc12)CCCNC(=O)c1cccc2cc3cccc(Br)c3nc12	6
Cc1ccc2cc3cccc(C(=O)NCCCN(C)CCCNC(=O)c4cccc5cc6ccc(C)cc6nc45)c3nc2c1	56
CN(CCCNC(=O)c1c(Cl)ccc2cc3ccccc3nc12)CCCNC(=O)c1c(Cl)ccc2cc3ccccc3nc12	2980
CCc1cccc2cc3cccc(C(=O)NCCCN(C)CCCNC(=O)c4cccc5cc6cccc(CC)c6nc45)c3nc12	27

The compounds below were run on Jurkat (assay: Concentration required to inhibit 50% growth of human Jurkat cells). Conditions: not given.
Assay type: functional, cell-based
How it was run: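 Jurkat leukemia (JLC) cells seeded at 3.75 × 10^3 cells/well and exposed to drug for 4 days; growth measured by sulforhodamine assay. IC50 = drug concentration (nM) reducing cell number to 50% of control cultures. Independent assays in duplicate, coefficients of variation ca. 25%.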

SMILES	IC50 [nM]
CN(CCCNC(=O)c1cccc2cc3cccc(Br)c3nc12)CCCNC(=O)c1cccc2cc3cccc(Br)c3nc12	24
Cc1ccc2cc3cccc(C(=O)NCCCN(C)CCCNC(=O)c4cccc5cc6ccc(C)cc6nc45)c3nc2c1	177
CN(CCCNC(=O)c1c(Cl)ccc2cc3ccccc3nc12)CCCNC(=O)c1c(Cl)ccc2cc3ccccc3nc12	900
CCc1cccc2cc3cccc(C(=O)NCCCN(C)CCCNC(=O)c4cccc5cc6cccc(CC)c6nc45)c3nc12	113

The compounds below were run on P388 (assay: Inhibitory activity against Murine […]). Conditions: Mus musculus.
Assay type: functional, cell-based
How it was run: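 Murine P388 leukemia cells seeded at 4.5 × 10^3 cells/well, cultured 3 days with drug; growth measured by [3H]TdR uptake. IC50 = drug concentration (nM) reducing cell number to 50% of controls. Independent assays in duplicate, CV ca. 25%.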

SMILES	IC50 [nM]
CN(CCCNC(=O)c1cccc2cc3cccc(Br)c3nc12)CCCNC(=O)c1cccc2cc3cccc(Br)c3nc12	15
Cc1ccc2cc3cccc(C(=O)NCCCN(C)CCCNC(=O)c4cccc5cc6ccc(C)cc6nc45)c3nc2c1	345
CN(CCCNC(=O)c1c(Cl)ccc2cc3ccccc3nc12)CCCNC(=O)c1c(Cl)ccc2cc3ccccc3nc12	> 200000
CCc1cccc2cc3cccc(C(=O)NCCCN(C)CCCNC(=O)c4cccc5cc6cccc(CC)c6nc45)c3nc12	170

These compounds were tested on Jurkat (assay: Ratio of inhibitory activity against amsacrine resistant jurkat cells to inhibitory activity against wild type human jurkat cells). Conditions: not given.
Assay type: functional
How it was run: as §2

SMILES	Ratio
CN(CCCNC(=O)c1cccc2cc3cccc(Br)c3nc12)CCCNC(=O)c1cccc2cc3cccc(Br)c3nc12	0.4
Cc1ccc2cc3cccc(C(=O)NCCCN(C)CCCNC(=O)c4cccc5cc6ccc(C)cc6nc45)c3nc2c1	0.7
CN(CCCNC(=O)c1c(Cl)ccc2cc3ccccc3nc12)CCCNC(=O)c1c(Cl)ccc2cc3ccccc3nc12	0.9
CCc1cccc2cc3cccc(C(=O)NCCCN(C)CCCNC(=O)c4cccc5cc6cccc(CC)c6nc45)c3nc12	0.7

These compounds were tested on NCI/ADR-RES (assay: inhibitory activity against multi drug resistant NCI/ADR cell line.). Conditions: Homo sapiens.
Assay type: functional
How it was run: as §1

SMILES	GI50 [nM]
CN(CCCNC(=O)c1cccc2cc3cccc(Br)c3nc12)CCCNC(=O)c1cccc2cc3cccc(Br)c3nc12	110
Cc1ccc2cc3cccc(C(=O)NCCCN(C)CCCNC(=O)c4cccc5cc6ccc(C)cc6nc45)c3nc2c1	407
CN(CCCNC(=O)c1c(Cl)ccc2cc3ccccc3nc12)CCCNC(=O)c1c(Cl)ccc2cc3ccccc3nc12	37000
CCc1cccc2cc3cccc(C(=O)NCCCN(C)CCCNC(=O)c4cccc5cc6cccc(CC)c6nc45)c3nc12	1340

Each compound was assayed on HT-29 (assay: inhibitory activity against colon HT-29 cell line.). Conditions: Homo sapiens.
Assay type: functional
How it was run: as §1

SMILES	GI50 [nM]
CN(CCCNC(=O)c1cccc2cc3cccc(Br)c3nc12)CCCNC(=O)c1cccc2cc3cccc(Br)c3nc12	< 10
Cc1ccc2cc3cccc(C(=O)NCCCN(C)CCCNC(=O)c4cccc5cc6ccc(C)cc6nc45)c3nc2c1	62
CN(CCCNC(=O)c1c(Cl)ccc2cc3ccccc3nc12)CCCNC(=O)c1c(Cl)ccc2cc3ccccc3nc12	727
CCc1cccc2cc3cccc(C(=O)NCCCN(C)CCCNC(=O)c4cccc5cc6cccc(CC)c6nc45)c3nc12	1390

What follows are compounds tested on HCT-116 (assay: inhibitory activity against colon HCT116 cell line.). Conditions: Homo sapiens.
Assay type: functional
How it was run: as §1

SMILES	GI50 [nM]
CN(CCCNC(=O)c1cccc2cc3cccc(Br)c3nc12)CCCNC(=O)c1cccc2cc3cccc(Br)c3nc12	< 10
Cc1ccc2cc3cccc(C(=O)NCCCN(C)CCCNC(=O)c4cccc5cc6ccc(C)cc6nc45)c3nc2c1	130
CN(CCCNC(=O)c1c(Cl)ccc2cc3ccccc3nc12)CCCNC(=O)c1c(Cl)ccc2cc3ccccc3nc12	171
CCc1cccc2cc3cccc(C(=O)NCCCN(C)CCCNC(=O)c4cccc5cc6cccc(CC)c6nc45)c3nc12	221
